Source: PubChem BioAssay (several laboratories)
A selection: hits, their analogues and other compounds. The true share with any hit is near 6.5%.
tolC growth inh – growth inhibitors of E. coli BW25113 tolC mutant | OD615 | growth inhibition, % at 10 µM (by protocol) | actives 2.2% (n = 65,000) | AID 573;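 active = growth inhibition at or above a cutoff equal to the mean over every tested compound plus 3 SD, cut at about 60% in these data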;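 also: growth measured after 20 h incubation at 37 °C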
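signal = optical density read at 615 nm | test system = E. coli ΔtolC::kan strain BW25113 | timing = 20 h compound exposure of bacteria at 37 °C | buffer or medium = LB medium plus 50 µg/mL kanamycin | compound dosing = 10 µM final, single dose | evaluation = % inhibition of E. coli growth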
Calb biofilm kill – kills Candida albicans biofilms | C. albicans biofilm + clotrimazole, Alamar Blue | inhibition, % at 6 µM | actives 0.14% (n = 85,000);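 active = inhibition above 20%; inactive = inhibition below 20%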;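 also: preformed 24 hr biofilms exposed to compound for 48 hr; 0% = biofilm without compound and 100% = blank killed by clotrimazole plus chlorhexidine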
PostGolgi yeast – growth inhibition of a yeast mutant, post-Golgi transport screen; post-Golgi transport phenotypic cell assay; inhibition, % at 10 µM; actives 0.9% (n = 98,000);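 also: yeast cells grown in 1536-well plates; yeast grown about 18 h at 30C before absorbance read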
PTK2B oligo ant – Pyk2 (human) oligomerization antagonism; z-score (the deposit names both 25 µM and 10 µM); Q293 cells, Pyk2 FERM NanoBiT luminescence; active compounds read low; actives 0.83% (n = 99,000); AID 1347419; Q14289;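 active = Z-score of -3 or lower, scaled per plate to the spread of control and sample wells; inactive = z-score above -3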;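 also: negative z-score means lost luminescence so less FERM oligomerization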
Target sequence (Q14289 whole entry, looked up): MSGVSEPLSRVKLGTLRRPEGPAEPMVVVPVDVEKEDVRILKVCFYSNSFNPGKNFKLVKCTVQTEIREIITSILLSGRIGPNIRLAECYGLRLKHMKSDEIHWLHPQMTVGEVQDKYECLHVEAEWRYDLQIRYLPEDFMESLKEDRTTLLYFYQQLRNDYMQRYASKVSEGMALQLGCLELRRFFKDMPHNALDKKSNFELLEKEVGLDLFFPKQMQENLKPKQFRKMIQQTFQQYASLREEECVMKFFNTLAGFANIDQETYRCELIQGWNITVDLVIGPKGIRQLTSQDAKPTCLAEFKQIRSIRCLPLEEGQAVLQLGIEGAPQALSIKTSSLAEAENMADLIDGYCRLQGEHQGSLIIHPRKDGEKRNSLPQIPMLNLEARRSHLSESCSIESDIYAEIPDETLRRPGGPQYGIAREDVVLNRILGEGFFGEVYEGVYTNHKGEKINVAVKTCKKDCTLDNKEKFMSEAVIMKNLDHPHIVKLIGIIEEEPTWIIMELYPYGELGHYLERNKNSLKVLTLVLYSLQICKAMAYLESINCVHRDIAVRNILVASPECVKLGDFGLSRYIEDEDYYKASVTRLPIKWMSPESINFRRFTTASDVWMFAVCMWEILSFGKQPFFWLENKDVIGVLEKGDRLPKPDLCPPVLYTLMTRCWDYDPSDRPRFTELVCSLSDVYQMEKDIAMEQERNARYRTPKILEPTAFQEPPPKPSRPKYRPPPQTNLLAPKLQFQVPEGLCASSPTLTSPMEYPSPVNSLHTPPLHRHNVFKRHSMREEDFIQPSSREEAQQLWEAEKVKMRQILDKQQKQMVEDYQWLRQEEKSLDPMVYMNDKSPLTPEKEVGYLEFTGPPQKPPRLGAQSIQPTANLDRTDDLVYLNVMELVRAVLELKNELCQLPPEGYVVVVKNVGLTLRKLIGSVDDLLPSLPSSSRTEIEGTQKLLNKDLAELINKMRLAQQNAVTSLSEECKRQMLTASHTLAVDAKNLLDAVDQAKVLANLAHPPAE
PostGolgi ctrl – yeast control strain growth, post-Golgi counter-screen; efflux-deficient yeast background strain, growth absorbance A615, 16 h; inhibition, % at 10 µM; actives 5% (n = 98,000); AID 738
E coli WT exp – E. coli BW25113 growth inhibition, expanded screen | growth inhibition, % at 100 µM | AID 710 | OD600 absorbance | actives 0.15% (n = 98,000);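 active = growth inhibition above about 50% at one test dose, limit read from the data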;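 also: growth measured after 20 h incubation at 37 °C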
* = called active by the depositor; · = no result given. Rule as the data show it, unless noted: active = inhibition above about 30%; inactive = the rest.

SMILES	tolC growth inh	Calb biofilm kill	PostGolgi yeast	PTK2B oligo ant	PostGolgi ctrl	E coli WT exp
CCCCn1c(=O)c(C(=O)Nc2cnccn2)c(O)c2ccccc21	99*	0	7	-0.79	26	-5
CC(C)C1(C)N=C(c2nc3ccccc3cc2C(=O)O)NC1=O (configuration not stated)	-37	4	2	-0.66	22	1
N=c1sc2c(n1Cc1ccccc1)CCCC2	-3	5	8	1.1	-1	5
CC(C)CC1C(C#N)=C(N)Oc2c1c(=O)oc1ccccc21 (configuration not stated)	1	5	-3	·	41*	-1
Cc1ccccc1OCCN=Cc1c(O)n(C)c(=O)n(C)c1=O	·	9	-11	-0.32	12	7
Cc1ccccc1C1=NCC(=O)N(CC(=O)NCc2ccco2)c2sc3c(c21)CCCC3	61*	7	5	1.5	10	-1
O=c1[nH]c(=O)n(Cc2ccc(F)cc2)c(O)c1C=NCCN1CCCCC1	-13	9	18	0.74	33*	1
CCCNC(=O)c1c(N)n(CC2CCCO2)c2nc3ccccc3nc12 (configuration not stated)	0	1	9	0.12	33*	12
CC(C)OC(=O)C1C(=O)NC2(C)CC1c1ccccc1O2 (configuration not stated)	-7	12	4	0.34	9	1
Cc1ccc(S(=O)(=O)N2CC3CC(C2)c2cccc(=O)n2C3)cc1 (configuration not stated)	·	6	33*	0.63	0	11
COCCCn1c(N)c(C(=O)NCCC(C)C)c2nc3ccccc3nc21	18	10	3	0.33	32*	4
Cc1ccc(N2CCN(CCc3ccccc3)CC2)cc1	·	·	7	-0.1	43*	7
O=C1NC(=S)NC(=O)C1C/C=C/c1ccccc1	·	1	2	0.06	4	-9
CCC(C)C1N=C(c2ccccc2)c2cc(Cl)ccc2N(CC(=O)NCc2ccco2)C1=O (configuration not stated)	·	8	-8	·	4	-4
Clc1ccc(COC(Cn2ccnc2)c2ccc(Cl)cc2Cl)c(Cl)c1 (configuration not stated)	100*	12	·	·	·	·
CCCCCn1c(N)c(C(=O)NCCN2CCOCC2)c2nc3ccccc3nc21	17	·	1	-2.1	12	10
CC(C)CCOC(=O)c1c(N)n(CC2CCCO2)c2nc3ccccc3nc12 (configuration not stated)	60*	4	10	-0.09	13	-2
COC(=O)C1C2c3ccccc3OC1(C)N=c1s/c(=C/c3cnn(C)c3C)c(=O)n12 (configuration not stated)	10	4	4	1.2	48*	-2
CC(C)OCCCNC(=O)c1c(N)n(CC2CCCO2)c2nc3ccccc3nc12 (configuration not stated)	23	7	6	0.15	14	-1
CCCCn1c(O)c(C(C)=NCCc2ccccc2)c(=O)[nH]c1=O	-1	7	1	-1.4	31*	7
O=C(Cc1ccccc1)Oc1ccccc1N1C(=O)CCC1=O	-11	8	0	0.14	0	2
CCCCn1c(O)c(C(C)=NC(C)c2ccccc2)c(=O)[nH]c1=O (configuration not stated)	28	11	-3	-3.6*	19	4
CCOC(=O)C1=C(N)OC2=C(C(=O)CCC2)C12C(=O)Nc1ccccc12 (configuration not stated)	-2	7	2	0.03	-2	-5
CCCCn1c(O)c(C(C)=NCc2cc(OC)cc(OC)c2)c(=O)[nH]c1=O	·	6	-7	-1.2	20	-8
CCCCCCCSc1cc(OC)c(CCNC)cc1OC	·	·	0	-1.1	49*	76*
SMILES	tolC growth inh	Calb biofilm kill	PostGolgi yeast	PTK2B oligo ant	PostGolgi ctrl	E coli WT exp
CC1=CC(=C2C(=O)NC(=S)NC2=O)C=C(C(F)(F)F)N1C	·	3	40*	0.14	11	-4
C=CCn1c(O)c(C(CC)=NC(C)c2ccccc2)c(=O)[nH]c1=O (configuration not stated)	·	7	0	-0.85	40*	-7
CCCC12CN3CN(C1)CC(CCC)(C3)C2O (configuration not stated)	12	2	-6	1.2	6	-5
CC(C(=O)c1c[nH]c2ccccc12)N1CCc2ccccc2C1 (configuration not stated)	7	5	-9	1.3	2	0
N=c1c2c(n(Cc3ccc(Cl)cc3Cl)c3c1CCC3)CCCC2	100*	1	19	0.07	19	21
CC(=O)C1C2c3ccccc3OC1(C)N=c1s/c(=C/c3cnn(C)c3)c(=O)n12 (configuration not stated)	-1	3	2	-0.3	11	1
O=c1cccc2n1CC1CC2CN(C(c2ccccc2)c2sc3ncnn3c2O)C1 (configuration not stated)	-7	0	6	·	-7	8
CCOC(=O)C1=C(N)OC2=C(C(=O)CCC2)C12C(=O)N1c3c(ccc(C)c32)C(C)=CC1(C)C (configuration not stated)	70*	3	-1	-0.13	20	-5
O=C1CCCC2C3CCCN4CCCC(CN12)C34 (configuration not stated)	-14	-2	-2	·	-9	6
O=c1[nH]c(=O)n(-c2ccccc2Cl)c(O)c1C=NCCN1CCCCC1	·	-2	-9	0.07	17	0
CCCCn1c(O)c(C(CC)=NC(C)c2ccccc2)c(=O)[nH]c1=O (configuration not stated)	·	5	15	-3.8*	52*	-10
CC(C)OC(=O)c1c(N)n(CC2CCCO2)c2nc3ccccc3nc12 (configuration not stated)	16	4	7	-0.01	27	2
C=CCn1c(O)c(C(CC)=NC2CC2)c(=O)[nH]c1=O	·	7	-12	-0.32	8	1
CN1CCN(C(=O)COc2ccc3ccccc3c2Br)CC1	2	5	1	1.3	28	2
CCCCCCn1c(N)c(C(=O)NCCN2CCOCC2)c2nc3ccccc3nc21	76*	8	1	-0.42	28	3
COc1ccc(-n2c(O)c(C(C)=NCCCn3ccnc3)c(=O)[nH]c2=O)cc1	·	5	-8	1.1	5	-7
CC(C)(C)C(O)C(Oc1ccc(Cl)cc1)n1cncn1 (configuration not stated)	6	9	104*	·	98*	0
Cc1oc(C(=O)Nc2ccc(O)cc2)cc1COc1ccccc1	55	-6	-11	-0.64	18	1
CC[N+](CC)(CC)CCCOC(=O)C(O)(c1ccccc1)C1CCCCC1 (configuration not stated)	·	3	3	0.05	-4	5
